Experimental data reported in ChEMBL document CHEMBL4390691, “Discovery of 1,3-dihydro-2H-imidazo[4,5-c]quinolin-2-ones based novel, potent and PI3Kδ selective inhibitors” (Bioorg Med Chem Lett, 2019).
The source made the active and inactive calls. No cut-off for these calls is given here.

Tests used:
[1] = molecular target: T1, CYP2C8 (Homo sapiens, UniProt P10632); experiment: Inhibition of CYP2C8 in human liver microsomes at 10 uM using testosterone/dextromethorphan as probe substrate measured after 10 mins relative to control; assay type: ADME
T1 sequence (P10632 whole entry): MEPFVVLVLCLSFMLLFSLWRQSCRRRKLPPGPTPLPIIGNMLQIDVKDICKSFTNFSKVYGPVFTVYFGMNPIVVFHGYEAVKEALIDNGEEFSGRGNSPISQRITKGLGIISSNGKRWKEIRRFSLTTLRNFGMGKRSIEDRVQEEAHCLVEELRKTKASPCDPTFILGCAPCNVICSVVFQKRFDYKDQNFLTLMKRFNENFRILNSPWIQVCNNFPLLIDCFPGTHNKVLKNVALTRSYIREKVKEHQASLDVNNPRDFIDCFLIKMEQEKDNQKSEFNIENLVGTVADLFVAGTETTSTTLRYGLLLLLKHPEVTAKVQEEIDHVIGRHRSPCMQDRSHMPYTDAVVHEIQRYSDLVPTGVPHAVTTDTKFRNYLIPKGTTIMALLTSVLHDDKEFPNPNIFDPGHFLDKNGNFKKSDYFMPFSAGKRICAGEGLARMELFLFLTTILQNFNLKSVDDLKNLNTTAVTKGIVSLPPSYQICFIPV

[2] = Tmax in C57BL/6J mouse at 3 mg/kg, po measured up to 30 hrs by LC-MS/MS analysis; assay type: ADME, organism-based; settings: in vivo
Outline: (§1)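 Male C57BL/6J mice (n = 6) received single doses of 3 mg/kg po or 1 mg/kg iv. Plasma concentrations were measured by LC-MS. Values are mean ± SD. Oral bioavailability (%F) was calculated from the ratio to iv AUC.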

[3] = molecular target: Phosphatidylinositol 4,5-bisphosphate 3-kinase catalytic subunit beta isoform (Homo sapiens, UniProt P42338); experiment: Inhibition of human PI3Kbeta using PIP2 as substrate after 1 hr
Sequence of Phosphatidylinositol 4,5-bisphosphate 3-kinase catalytic subunit beta isoform (P42338 whole entry, canonical isoform): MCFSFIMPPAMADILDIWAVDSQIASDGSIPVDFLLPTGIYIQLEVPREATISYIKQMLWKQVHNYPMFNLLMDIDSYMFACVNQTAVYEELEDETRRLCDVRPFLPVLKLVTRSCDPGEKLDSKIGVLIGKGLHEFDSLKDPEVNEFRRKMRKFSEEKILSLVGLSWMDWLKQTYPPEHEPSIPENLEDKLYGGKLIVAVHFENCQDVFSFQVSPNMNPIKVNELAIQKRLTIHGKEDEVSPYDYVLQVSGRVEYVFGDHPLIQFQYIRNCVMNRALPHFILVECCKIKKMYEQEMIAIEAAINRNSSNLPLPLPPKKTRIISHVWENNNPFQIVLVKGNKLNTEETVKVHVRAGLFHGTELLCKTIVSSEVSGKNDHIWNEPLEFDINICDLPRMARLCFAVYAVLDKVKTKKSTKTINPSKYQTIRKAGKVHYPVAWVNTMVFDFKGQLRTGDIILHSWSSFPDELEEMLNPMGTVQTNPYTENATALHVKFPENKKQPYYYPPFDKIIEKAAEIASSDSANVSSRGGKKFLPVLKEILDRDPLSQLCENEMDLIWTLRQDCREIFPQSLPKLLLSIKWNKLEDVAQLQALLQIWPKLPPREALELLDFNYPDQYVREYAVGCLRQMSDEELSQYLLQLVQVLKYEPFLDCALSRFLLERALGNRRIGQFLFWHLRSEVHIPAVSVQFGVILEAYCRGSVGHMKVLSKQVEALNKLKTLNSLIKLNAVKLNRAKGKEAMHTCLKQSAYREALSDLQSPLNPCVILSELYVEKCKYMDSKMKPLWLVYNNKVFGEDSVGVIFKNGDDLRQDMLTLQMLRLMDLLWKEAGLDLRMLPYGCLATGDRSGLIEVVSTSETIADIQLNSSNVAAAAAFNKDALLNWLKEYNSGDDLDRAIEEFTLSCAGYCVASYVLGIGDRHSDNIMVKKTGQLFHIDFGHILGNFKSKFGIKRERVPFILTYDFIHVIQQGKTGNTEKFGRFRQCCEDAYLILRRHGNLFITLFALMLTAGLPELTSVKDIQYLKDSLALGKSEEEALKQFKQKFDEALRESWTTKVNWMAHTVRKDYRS

[4] = molecular target: Voltage-gated inwardly rectifying potassium channel KCNH2 (Homo sapiens, UniProt Q12809); experiment: Inhibition of human ERG
[5] = molecular target: Phosphatidylinositol 4,5-bisphosphate 3-kinase catalytic subunit alpha isoform (Homo sapiens, UniProt P42336); experiment: Inhibition of human PI3Kalpha using PIP2 as substrate after 1 hr
Sequence of Phosphatidylinositol 4,5-bisphosphate 3-kinase catalytic subunit alpha isoform (P42336 whole entry, looked up, canonical isoform): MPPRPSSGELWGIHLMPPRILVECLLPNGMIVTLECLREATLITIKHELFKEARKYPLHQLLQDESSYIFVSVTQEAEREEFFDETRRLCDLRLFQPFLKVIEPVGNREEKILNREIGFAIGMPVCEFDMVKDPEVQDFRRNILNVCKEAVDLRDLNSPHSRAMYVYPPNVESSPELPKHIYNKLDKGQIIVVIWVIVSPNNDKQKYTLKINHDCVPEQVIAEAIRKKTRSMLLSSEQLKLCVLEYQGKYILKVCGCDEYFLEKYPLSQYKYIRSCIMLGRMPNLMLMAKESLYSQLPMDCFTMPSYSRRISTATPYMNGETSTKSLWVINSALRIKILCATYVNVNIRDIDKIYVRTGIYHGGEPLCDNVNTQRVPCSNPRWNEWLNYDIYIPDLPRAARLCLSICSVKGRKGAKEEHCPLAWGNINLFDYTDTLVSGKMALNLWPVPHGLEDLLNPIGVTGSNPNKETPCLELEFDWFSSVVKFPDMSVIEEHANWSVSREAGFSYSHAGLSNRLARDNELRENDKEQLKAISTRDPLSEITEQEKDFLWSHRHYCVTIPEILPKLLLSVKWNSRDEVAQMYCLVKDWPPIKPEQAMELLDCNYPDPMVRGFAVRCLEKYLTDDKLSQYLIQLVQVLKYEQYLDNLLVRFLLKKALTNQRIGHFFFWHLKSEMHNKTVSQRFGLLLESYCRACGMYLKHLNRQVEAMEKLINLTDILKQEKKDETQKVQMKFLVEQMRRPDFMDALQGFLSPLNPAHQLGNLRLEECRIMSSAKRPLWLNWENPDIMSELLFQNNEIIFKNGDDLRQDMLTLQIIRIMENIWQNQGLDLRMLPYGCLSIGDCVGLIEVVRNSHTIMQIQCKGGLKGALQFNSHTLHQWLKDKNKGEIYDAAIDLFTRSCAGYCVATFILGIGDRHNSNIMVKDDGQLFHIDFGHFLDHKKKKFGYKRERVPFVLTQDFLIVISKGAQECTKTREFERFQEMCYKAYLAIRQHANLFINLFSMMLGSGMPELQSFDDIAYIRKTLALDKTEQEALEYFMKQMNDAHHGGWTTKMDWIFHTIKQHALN

[6] = molecular target: CYP2C9 (Homo sapiens, UniProt P11712); experiment: Inhibition of CYP2C9 in human liver microsomes at 10 uM using testosterone/dextromethorphan as probe substrate measured after 10 mins relative to control; assay type: ADME
[7] = AUC (0 to infinity) in C57BL/6J mouse 3 mg/kg, po measured up to 30 hrs by LC-MS/MS analysis; assay type: ADME, organism-based; design: dose 3 mg/kg, route oral, time infinity; settings: in vivo
Outline: (§2)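 Single-dose PK in male C57BL/6J mice (n = 6), dosed 1 mg/kg iv or 3 mg/kg orally. Plasma drug levels were measured by LC-MS, and PK parameters (Tmax, Cmax, t1/2, Cl, AUC, %F) were derived. Values are given as mean ± SD. Oral bioavailability was calculated against the iv AUC.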

[8] = molecular target: Serine/threonine-protein kinase mTOR (Homo sapiens, UniProt P42345); experiment: Inhibition of mTOR (unknown origin) assessed as reduction in p70S6K phosphorylation
[9] = Cmax in C57BL/6J mouse at 3 mg/kg, po measured up to 30 hrs by LC-MS/MS analysis; assay type: ADME, organism-based; design: dose 3 mg/kg, route oral; settings: in vivo; outline: as §1
[10] = molecular target: T2, CYP1A2 (Homo sapiens, UniProt P05177); experiment: Inhibition of CYP1A2 in human liver microsomes at 10 uM using testosterone/dextromethorphan as probe substrate measured after 10 mins relative to control; assay type: ADME
T2 sequence (P05177 whole entry): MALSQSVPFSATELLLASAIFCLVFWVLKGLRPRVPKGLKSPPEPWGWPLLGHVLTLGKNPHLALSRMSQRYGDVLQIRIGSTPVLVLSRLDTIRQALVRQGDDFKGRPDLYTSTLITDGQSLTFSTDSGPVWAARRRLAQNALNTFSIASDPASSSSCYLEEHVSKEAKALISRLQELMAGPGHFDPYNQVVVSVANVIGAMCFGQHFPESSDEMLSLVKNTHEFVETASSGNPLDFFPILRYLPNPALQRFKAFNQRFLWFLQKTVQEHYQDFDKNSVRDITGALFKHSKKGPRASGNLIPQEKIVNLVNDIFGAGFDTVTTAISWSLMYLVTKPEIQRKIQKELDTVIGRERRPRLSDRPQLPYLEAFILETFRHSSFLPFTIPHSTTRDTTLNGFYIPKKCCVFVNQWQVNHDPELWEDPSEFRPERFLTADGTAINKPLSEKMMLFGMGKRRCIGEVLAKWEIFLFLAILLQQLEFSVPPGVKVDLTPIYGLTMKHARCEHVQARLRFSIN

[11] = tested on: Mus musculus; experiment: Antiarthritic activity in complete Freund's adjuvant-induced DBA1/J mouse arthritis model assessed as inhibition in clinical arthritis score at 30 mg/kg, po […] relative to control; assay type: functional, organism-based
Outline: (§3)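 Male DBA1j mice had arthritis induced with a collagen mixture and were enrolled once clinical signs appeared. Animals were split into four groups of eight: vehicle, a positive control and two doses of test compound. Treatment ran four weeks. The read-out was percentage inhibition of clinical arthritis score versus the vehicle group.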

[12] = Clearance in C57BL/6J mouse at 1 mg/kg, iv measured up to 30 hrs by LC-MS/MS analysis; assay type: ADME, organism-based; settings: in vivo; outline: as §1
[13] = molecular target: T3, Phosphatidylinositol 4,5-bisphosphate 3-kinase catalytic subunit delta isoform (Homo sapiens, UniProt O00329); experiment: Inhibition of human PI3Kdelta using PIP2 as substrate after 1 hr
T3 sequence (O00329 whole entry): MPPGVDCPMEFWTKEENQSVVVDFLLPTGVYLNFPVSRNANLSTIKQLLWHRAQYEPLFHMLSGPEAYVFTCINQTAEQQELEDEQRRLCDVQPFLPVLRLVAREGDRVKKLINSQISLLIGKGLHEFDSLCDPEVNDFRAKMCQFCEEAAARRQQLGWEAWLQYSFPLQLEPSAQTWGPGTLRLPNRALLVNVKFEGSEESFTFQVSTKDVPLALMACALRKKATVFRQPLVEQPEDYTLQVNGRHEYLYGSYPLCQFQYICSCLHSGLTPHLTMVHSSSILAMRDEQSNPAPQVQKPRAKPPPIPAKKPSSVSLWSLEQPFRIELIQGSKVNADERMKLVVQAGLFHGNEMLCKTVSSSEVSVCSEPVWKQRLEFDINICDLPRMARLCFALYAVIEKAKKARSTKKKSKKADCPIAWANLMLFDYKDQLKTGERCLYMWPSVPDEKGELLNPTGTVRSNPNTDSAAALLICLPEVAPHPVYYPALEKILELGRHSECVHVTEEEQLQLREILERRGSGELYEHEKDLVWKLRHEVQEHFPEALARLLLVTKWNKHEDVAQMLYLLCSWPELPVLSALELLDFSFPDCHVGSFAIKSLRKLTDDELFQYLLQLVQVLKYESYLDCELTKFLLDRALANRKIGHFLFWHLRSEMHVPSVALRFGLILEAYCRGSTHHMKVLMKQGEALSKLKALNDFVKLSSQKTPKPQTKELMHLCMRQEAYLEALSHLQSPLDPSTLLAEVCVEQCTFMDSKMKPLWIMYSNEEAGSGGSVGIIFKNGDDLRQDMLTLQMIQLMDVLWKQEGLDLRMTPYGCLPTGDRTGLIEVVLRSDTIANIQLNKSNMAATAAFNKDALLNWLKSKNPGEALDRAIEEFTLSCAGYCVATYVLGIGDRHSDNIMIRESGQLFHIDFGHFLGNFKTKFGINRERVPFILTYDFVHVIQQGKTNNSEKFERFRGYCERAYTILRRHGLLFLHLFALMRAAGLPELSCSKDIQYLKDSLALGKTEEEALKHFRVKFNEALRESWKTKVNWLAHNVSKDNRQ

[14] = organism: Homo sapiens; experiment: Selectivity ratio of IC50 for human PI3Kgamma to IC50 for human PI3Kdelta
Outline: (§4)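 IC50s for the PI3K α, β, γ and δ isoforms came from a commercial PI3K inhibitory activity assay kit. Each IC50 is the mean of at least two experiments. The ratio is the α, β or γ IC50 divided by the δ IC50.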

[15] = organism: Homo sapiens; experiment: Selectivity ratio of IC50 for human PI3Kalpha to IC50 for human PI3Kdelta; outline: as §4
[16] = AUC (0 to infinity) in C57BL/6J mouse 1 mg/kg, iv measured up to 30 hrs by LC-MS/MS analysis; assay type: ADME, organism-based; design: dose 1 mg/kg, time infinity, route intravenous; settings: in vivo; outline: as §2
[17] = Half life in C57BL/6J mouse at 3 mg/kg, po measured up to 30 hrs by LC-MS/MS analysis; assay type: ADME, organism-based; settings: in vivo; outline: as §1
[18] = Protein binding in DBA1/J mouse plasma; assay type: ADME, cell-free; settings: read-out: PPB (converted)
[19] = tested on: TMD8; experiment: Antiproliferative activity against human TMD8 cells; assay type: functional, cell-based
[20] = molecular target: Phosphatidylinositol 4,5-bisphosphate 3-kinase catalytic subunit gamma isoform (Homo sapiens, UniProt P48736); experiment: Inhibition of human PI3Kgamma using PIP2 as substrate after 1 hr
Sequence of Phosphatidylinositol 4,5-bisphosphate 3-kinase catalytic subunit gamma isoform (P48736 whole entry, canonical isoform): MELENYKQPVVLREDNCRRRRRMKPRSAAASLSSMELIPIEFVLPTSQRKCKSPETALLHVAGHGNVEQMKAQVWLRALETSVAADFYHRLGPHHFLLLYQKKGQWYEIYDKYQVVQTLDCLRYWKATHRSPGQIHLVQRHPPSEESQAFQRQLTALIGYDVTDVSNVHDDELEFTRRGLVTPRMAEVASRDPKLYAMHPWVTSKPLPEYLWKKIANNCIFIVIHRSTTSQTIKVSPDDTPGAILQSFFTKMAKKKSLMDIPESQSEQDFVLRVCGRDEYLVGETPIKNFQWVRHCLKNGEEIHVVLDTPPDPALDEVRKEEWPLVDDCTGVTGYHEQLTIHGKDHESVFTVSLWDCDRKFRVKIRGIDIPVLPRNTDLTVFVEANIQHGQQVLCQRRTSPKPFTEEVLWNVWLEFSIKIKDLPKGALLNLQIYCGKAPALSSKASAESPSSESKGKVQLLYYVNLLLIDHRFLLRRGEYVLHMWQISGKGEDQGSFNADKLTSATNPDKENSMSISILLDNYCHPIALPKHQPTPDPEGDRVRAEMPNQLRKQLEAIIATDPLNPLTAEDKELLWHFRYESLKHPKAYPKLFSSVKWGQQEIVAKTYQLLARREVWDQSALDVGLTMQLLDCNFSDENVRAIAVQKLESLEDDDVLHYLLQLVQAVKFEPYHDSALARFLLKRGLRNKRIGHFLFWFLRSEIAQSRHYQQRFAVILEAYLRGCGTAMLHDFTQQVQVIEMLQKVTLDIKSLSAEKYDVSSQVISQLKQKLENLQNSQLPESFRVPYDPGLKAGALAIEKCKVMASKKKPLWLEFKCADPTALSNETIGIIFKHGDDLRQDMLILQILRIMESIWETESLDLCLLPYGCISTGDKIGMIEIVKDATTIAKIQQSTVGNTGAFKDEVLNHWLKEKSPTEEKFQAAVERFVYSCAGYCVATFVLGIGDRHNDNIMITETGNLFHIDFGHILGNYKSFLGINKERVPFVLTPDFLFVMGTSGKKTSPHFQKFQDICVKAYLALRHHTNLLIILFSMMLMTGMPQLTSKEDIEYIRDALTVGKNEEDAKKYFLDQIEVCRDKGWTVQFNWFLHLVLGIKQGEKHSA

[21] = molecular target: CYP2D6 (Homo sapiens, UniProt P10635); experiment: Inhibition of CYP2D6 in human liver microsomes at 10 uM using testosterone/dextromethorphan as probe substrate measured after 10 mins relative to control; assay type: ADME
Sequence of CYP2D6 (P10635 whole entry): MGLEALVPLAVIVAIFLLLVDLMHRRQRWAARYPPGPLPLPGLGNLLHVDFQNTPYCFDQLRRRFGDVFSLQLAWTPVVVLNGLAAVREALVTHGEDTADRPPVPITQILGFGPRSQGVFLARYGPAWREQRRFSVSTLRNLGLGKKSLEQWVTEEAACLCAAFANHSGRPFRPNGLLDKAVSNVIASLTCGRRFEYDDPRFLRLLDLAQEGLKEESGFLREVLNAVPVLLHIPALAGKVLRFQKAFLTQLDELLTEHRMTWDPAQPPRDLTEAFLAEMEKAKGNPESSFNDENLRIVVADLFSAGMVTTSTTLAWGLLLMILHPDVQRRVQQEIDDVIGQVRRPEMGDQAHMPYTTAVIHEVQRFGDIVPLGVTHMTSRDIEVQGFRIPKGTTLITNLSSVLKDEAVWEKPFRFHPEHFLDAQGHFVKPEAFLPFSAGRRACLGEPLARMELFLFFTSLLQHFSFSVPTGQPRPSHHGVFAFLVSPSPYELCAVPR

[22] = tested on: Mus musculus; experiment: Antiarthritic activity in complete Freund's adjuvant-induced DBA1/J mouse arthritis model assessed as inhibition in clinical arthritis score at 10 mg/kg, po administered […] relative to control; assay type: functional, organism-based; outline: as §3
[23] = tested on: TMD8; experiment: Antitumor activity against human TMD8 cells xenografted in SCID mouse assessed as decrease in tumor volume at 3 to 30 mg/kg/day, po QD for 16 days and measured every alternate day; assay type: functional, organism-based
Outline: (§5)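 Male SCID mice were inoculated with TMD-8 cells. Oral doses of 3, 10 and 30 mg/kg/day were given. The efficacy endpoint was inhibition of tumor volume relative to the vehicle (untreated) group.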

[24] = organism: Homo sapiens; experiment: Selectivity ratio of IC50 for human PI3Kbeta to IC50 for human PI3Kdelta; outline: as §4
[25] = molecular target: CYP2C19 (Homo sapiens, UniProt P33261); experiment: Inhibition of CYP2C19 in human liver microsomes at 10 uM using testosterone/dextromethorphan as probe substrate measured after 10 mins relative to control; assay type: ADME
Sequence of CYP2C19 (P33261 whole entry): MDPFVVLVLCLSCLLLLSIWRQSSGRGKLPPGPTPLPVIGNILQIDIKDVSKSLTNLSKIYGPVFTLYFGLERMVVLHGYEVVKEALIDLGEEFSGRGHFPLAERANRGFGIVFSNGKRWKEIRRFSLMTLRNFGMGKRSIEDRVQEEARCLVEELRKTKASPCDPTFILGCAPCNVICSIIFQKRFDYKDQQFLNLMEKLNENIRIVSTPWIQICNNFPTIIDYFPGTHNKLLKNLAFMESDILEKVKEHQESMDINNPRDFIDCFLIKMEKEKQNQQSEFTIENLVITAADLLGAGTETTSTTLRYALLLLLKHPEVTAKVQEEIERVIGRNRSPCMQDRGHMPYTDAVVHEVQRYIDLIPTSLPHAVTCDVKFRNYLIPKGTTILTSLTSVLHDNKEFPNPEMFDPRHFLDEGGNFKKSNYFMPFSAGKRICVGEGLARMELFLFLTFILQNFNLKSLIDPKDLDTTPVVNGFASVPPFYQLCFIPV

[26] = Oral bioavailability in C57BL/6J mouse at 3 mg/kg measured up to 30 hrs by LC-MS/MS analysis; assay type: ADME, organism-based; settings: in vivo; outline: as §1
[27] = Toxicity in human TMD8 cells xenografted SCID mouse assessed as decrease in body weight at 30 mg/kg/day, po QD for 16 days; assay type: organism-based; settings: in vivo, 384 h
Outline: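 Male SCID mice bearing TMD-8 xenografts received oral doses of 3, 10 or 30 mg/kg/day. Body weight was recorded during treatment.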

[28] = molecular target: CYP3A4 (Homo sapiens, UniProt P08684); experiment: Inhibition of CYP3A4 in human liver microsomes at 10 uM using testosterone/dextromethorphan as probe substrate measured after 10 mins relative to control; assay type: ADME
Sequence of CYP3A4 (P08684 whole entry): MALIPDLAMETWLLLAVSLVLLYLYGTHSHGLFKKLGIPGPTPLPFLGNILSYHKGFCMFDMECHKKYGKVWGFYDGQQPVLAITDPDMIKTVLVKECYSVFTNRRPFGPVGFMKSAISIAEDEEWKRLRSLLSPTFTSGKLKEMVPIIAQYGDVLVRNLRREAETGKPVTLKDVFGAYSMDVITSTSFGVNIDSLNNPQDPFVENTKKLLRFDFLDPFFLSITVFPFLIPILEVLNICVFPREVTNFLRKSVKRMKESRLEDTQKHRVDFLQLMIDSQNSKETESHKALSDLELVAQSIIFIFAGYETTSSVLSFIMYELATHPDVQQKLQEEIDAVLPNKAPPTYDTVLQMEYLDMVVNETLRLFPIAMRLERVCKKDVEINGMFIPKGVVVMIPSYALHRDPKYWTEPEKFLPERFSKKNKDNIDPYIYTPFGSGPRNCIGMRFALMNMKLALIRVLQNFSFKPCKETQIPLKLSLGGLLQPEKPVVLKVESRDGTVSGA

[29] = tested on: TMD8; experiment: Antitumor activity against human TMD8 cells xenografted in SCID mouse assessed as decrease in tumor volume at 30 mg/kg/day, po QD for 16 days and measured every alternate day; assay type: functional; settings: 384 h; outline: as §5
[30] = Toxicity in DBA1/J mouse assessed as reduction in body weight at 30 mg/kg, po administered for […] measured thrice per week; assay type: organism-based; settings: in vivo
Outline: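 The model was collagen-induced arthritis in male DBA1j mice, with eight per group and four weeks of treatment. Body weight was recorded three times weekly as a marker of treatment-related side effects.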

COc1ccc(Cn2c(=O)n(C)c3c4cc(-c5cnc(OC)c(NS(C)(=O)=O)c5)ccc4ncc32)cc1 gave an inhibition at 10 min, 10 µM [1] of less than 10%, a Tmax [2] of 0.25 h and an IC50 [3] of 589 nM. For the same compound, the IC50 [4] was greater than 30000 nM, the IC50 [5] was 891 nM and the inhibition at 10 min, 10 µM [6] was less than 10%. For the same compound, the AUC [7] was 3830 ng·h/mL, the IC50 [8] was greater than 1000 nM and the Cmax [9] was 1280 ng/mL. The inhibition at 10 min, 10 µM [10] was less than 10%, the inhibition [11] was “Active” and the clearance [12] was 8.24 mL/min/kg. For the same compound, the IC50 [13] was 1.9 nM, the Ratio IC50 [14] was 59 and the Ratio IC50 [15] was 469. For the same compound, the AUC [16] was 1850 ng·h/mL, the half-life [17] was 3.48 h and the fraction unbound [18] was 0.11. For the same compound, the IC50 [19] was 340 nM, the IC50 [20] was 112 nM and the inhibition at 10 min, 10 µM [21] was less than 10%. For the same compound, the inhibition [22] was “Active”, the Activity [23] was “Dose-dependent effect” and the Ratio IC50 [24] was 310. The inhibition at 10 min, 10 µM [25] was less than 10%, the bioavailability [26] was 68.9% and the Activity [27] was “Non-Toxic”. For the same compound, the inhibition at 10 min, 10 µM [28] was less than 10%, the inhibition in vivo at 30 mg/kg/day [29] was 100% and the Activity [30] was “Non-Toxic”.
For CC[C@H](Nc1ncnc2[nH]cnc12)c1nc2cccc(F)c2c(=O)n1-c1ccccc1 [IDELALISIB], the IC50 [8] was greater than 1000 nM and the IC50 [19] was 795 nM.
Compound COc1ccc(Cn2c(=O)n(C)c3c4cc(-c5ccccc5)ccc4ncc32)cc1 has an IC50 [13] of 29.4 nM.
Cc1ccc(Cn2c(=O)n(C)c3c4cc(-c5cnc6ccccc6c5)ccc4ncc32)cc1 gave an IC50 [13] of 18.4 nM.
